Here are results for 27 compounds from ChEMBL document CHEMBL1157150, “Synthesis, structure and antibacterial activity of novel 1-(5-substituted-3-substituted-4,5-dihydropyrazol-1-yl)ethanone oxime ester derivatives” (Bioorg Med Chem, 2008).

One test deals with Bacillus subtilis. In words: microbe, parasite or virus in culture. The test is classed as functional. Particulars: ATCC 6633.
A further test has as its system Escherichia coli. In words: Antibacterial activity against Escherichia coli ATCC 35218. The test is classed as functional.
In another test the test system is Pseudomonas fluorescens. In words: Antibacterial activity against Pseudomonas fluorescens ATCC 13525. The test is classed as functional.
The next test concerns Staphylococcus aureus. In words: Antibacterial activity against Staphylococcus aureus ATCC 6538. The test is classed as functional.
Another test relates to Pseudomonas aeruginosa. In words: Antibacterial activity against Pseudomonas aeruginosa ATCC 13525. The format is functional, organism-based. The essentials: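 Broth microdilution in MH medium with an inoculum of about 10⁵ cfu/mL. Compounds were serially diluted from a DMSO stock and incubated 24 h at 37 °C. MIC was read visually, then confirmed colorimetrically: MTT (2 mg/mL in PBS, pH 7.4) was added for 4–5 h at room temperature, the dye was extracted with isopropanol/5% 1 mol/L HCl for 12 h, and OD was read at 550 nm.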

In brackets after ≈: the same amount, converted by molar mass. Activity calls are given as the source filed them. The rule behind the calls is not given here.

Regarding `C=CC(=O)O/N=C(/C)N1N=C(c2ccc(Cl)cc2Cl)CC1c1ccc(C(F)(F)F)cc1` (stereo not drawn), the MIC with Bacillus subtilis stood at 3.12 µg/mL (≈ 6.65 µM); against Escherichia coli, 6.25 µg/mL (≈ 13.3 µM); with Pseudomonas fluorescens, 12.5 µg/mL (≈ 26.6 µM); against Staphylococcus aureus, 12.5 µg/mL (≈ 26.6 µM). For the same compound, the outcome in the test on Pseudomonas aeruginosa was Active.

With `C/C(=N/OC(=O)c1ccc(Cl)cc1)N1N=C(c2ccc(Cl)cc2Cl)CC1c1ccccc1F` (stereo not drawn), the MIC with Bacillus subtilis is 12.5 µg/mL (≈ 24.8 µM); in the test on Escherichia coli, 50 µg/mL (≈ 99.1 µM); against Pseudomonas fluorescens, 50 µg/mL (≈ 99.1 µM); in the test with Staphylococcus aureus it was 50 µg/mL (≈ 99.1 µM). The outcome in the test with Pseudomonas aeruginosa was Active.

Regarding `CCC(=O)O/N=C(/C)N1N=C(c2ccc(Cl)cc2Cl)CC1c1ccccc1F` (stereo not drawn), the MIC against Bacillus subtilis, against Escherichia coli, in the test on Pseudomonas fluorescens and against Staphylococcus aureus was 50 µg/mL (≈ 118 µM) in each case. In addition, in the test on Pseudomonas aeruginosa, the outcome was Active.

In the case of `COC1CC(c2ccccc2)=NN1/C(C)=N\OC(=O)c1ccc(F)cc1` (stereo not drawn), the MIC against Bacillus subtilis turned out to be 3.12 µg/mL (≈ 8.79 µM); against Escherichia coli, 6.25 µg/mL (≈ 17.6 µM); in the test on Pseudomonas fluorescens, 12.5 µg/mL (≈ 35.2 µM); against Staphylococcus aureus, 6.25 µg/mL (≈ 17.6 µM).

As for `C/C(=N/OC(=O)c1ccccc1F)N1N=C(c2ccc(Cl)cc2Cl)CC1c1ccc(C(F)(F)F)cc1` (stereo not drawn), the MIC against Bacillus subtilis was found to be 12.5 µg/mL (≈ 23.2 µM); in the test on Escherichia coli it was 50 µg/mL (≈ 92.9 µM); in the test with Pseudomonas fluorescens, 12.5 µg/mL (≈ 23.2 µM); with Staphylococcus aureus, 50 µg/mL (≈ 92.9 µM). Moreover, the outcome in the test on Pseudomonas aeruginosa was Active.

Take `COC1CC(c2ccccc2)=NN1/C(C)=N\OC(=O)c1ccccc1C` (stereo not drawn): the MIC against Bacillus subtilis was 12.5 µg/mL (≈ 35.6 µM); in the test on Escherichia coli, 12.5 µg/mL (≈ 35.6 µM); against Pseudomonas fluorescens, 25 µg/mL (≈ 71.1 µM); with Staphylococcus aureus, 12.5 µg/mL (≈ 35.6 µM).

With `C/C(=N/OC(=O)c1ccccc1C)N1N=C(c2ccc(Cl)cc2Cl)CC1c1ccc(C(F)(F)F)cc1` (stereo not drawn), the MIC with Bacillus subtilis, against Escherichia coli, against Pseudomonas fluorescens and against Staphylococcus aureus was 50 µg/mL (≈ 93.6 µM) throughout. Moreover, the outcome in the test with Pseudomonas aeruginosa was Active.

For `CC1=NN(/C(C)=N\OC(=O)c2ccc(C(F)(F)F)cc2)C(c2ccc(OCc3ccc(F)cc3)cc2)C1` (stereo not drawn), the MIC is 25 µg/mL (≈ 48.7 µM) with Bacillus subtilis, 25 µg/mL (≈ 48.7 µM) in the test with Escherichia coli, 25 µg/mL (≈ 48.7 µM) with Pseudomonas fluorescens and 50 µg/mL (≈ 97.4 µM) in the test with Staphylococcus aureus. The result in the test on Pseudomonas aeruginosa was Active.

For the compound `C/C(=N/OC(=O)c1ccccc1C)N1N=C(c2ccc(Cl)cc2Cl)CC1c1ccccc1F` (stereo not drawn), the MIC against Bacillus subtilis, with Escherichia coli, in the test on Pseudomonas fluorescens and in the test on Staphylococcus aureus was 50 µg/mL (≈ 103 µM) throughout. In addition, the result in the test with Pseudomonas aeruginosa was Active.

With `C/C(=N/OC(=O)/C=C/c1ccccc1)N1N=C(c2ccc(Cl)cc2Cl)CC1c1ccc(C(F)(F)F)cc1` (stereo not drawn), the MIC is 1.56 µg/mL (≈ 2.86 µM) with Bacillus subtilis, 12.5 µg/mL (≈ 22.9 µM) with Escherichia coli, 3.12 µg/mL (≈ 5.72 µM) in the test with Pseudomonas fluorescens and 6.25 µg/mL (≈ 11.4 µM) in the test on Staphylococcus aureus. For the same compound, the result in the test on Pseudomonas aeruginosa was Active.

In the case of `CC1=NN(/C(C)=N\OC(=O)c2ccc(F)cc2)C(c2ccccc2OCc2ccc(F)cc2)C1` (stereo not drawn), the MIC in the test on Bacillus subtilis, in the test with Escherichia coli, against Pseudomonas fluorescens and with Staphylococcus aureus was greater than 50 µg/mL each time. Besides, the result in the test on Pseudomonas aeruginosa was Active.

With `C/C(=N/OC(=O)c1ccc(F)cc1)N1N=C(c2ccc(Cl)cc2Cl)CC1c1ccccc1F` (stereo not drawn), the MIC with Bacillus subtilis is 25 µg/mL (≈ 51.2 µM); against Escherichia coli, 25 µg/mL (≈ 51.2 µM); with Pseudomonas fluorescens, 25 µg/mL (≈ 51.2 µM); with Staphylococcus aureus, 12.5 µg/mL (≈ 25.6 µM). Also, the result in the test with Pseudomonas aeruginosa was Active.

As to `COC1CC(c2ccccc2)=NN1/C(C)=N\OC(=O)/C=C/c1ccccc1` (stereo not drawn), the MIC in the test on Bacillus subtilis stood at 1.56 µg/mL (≈ 4.3 µM); in the test on Escherichia coli, 6.25 µg/mL (≈ 17.2 µM); against Pseudomonas fluorescens, 3.12 µg/mL (≈ 8.6 µM); against Staphylococcus aureus, 12.5 µg/mL (≈ 34.4 µM).

On to `CC1=NN(/C(C)=N\OC(=O)c2ccccc2Cl)C(c2ccc(OCc3ccc(F)cc3)cc2)C1` (stereo not drawn), for which the MIC against Bacillus subtilis worked out at 50 µg/mL (≈ 104 µM); in the test with Escherichia coli it was 50 µg/mL (≈ 104 µM); against Pseudomonas fluorescens, 50 µg/mL (≈ 104 µM); with Staphylococcus aureus it was 12.5 µg/mL (≈ 26 µM). Further, the outcome in the test on Pseudomonas aeruginosa was Active.

In the case of `C/C(=N/OC(=O)c1ccccc1F)N1N=C(c2ccc(Cl)cc2Cl)CC1c1ccccc1F` (stereo not drawn), the MIC came out at 12.5 µg/mL (≈ 25.6 µM) in the test with Bacillus subtilis, 25 µg/mL (≈ 51.2 µM) against Escherichia coli, 6.25 µg/mL (≈ 12.8 µM) in the test on Pseudomonas fluorescens and 12.5 µg/mL (≈ 25.6 µM) against Staphylococcus aureus. Besides, the result with Pseudomonas aeruginosa was Active.

On to `CCCC(=O)O/N=C(/C)N1N=C(C)CC1c1ccccc1OCc1ccc(F)cc1` (stereo not drawn), for which the MIC in the test with Bacillus subtilis, in the test with Escherichia coli, in the test with Pseudomonas fluorescens and in the test on Staphylococcus aureus was 50 µg/mL (≈ 122 µM) throughout. In addition, the outcome in the test with Pseudomonas aeruginosa was Active.

For `CC1=NN(/C(C)=N\OC(=O)c2ccc(C(F)(F)F)cc2)C(c2ccccc2OCc2ccc(F)cc2)C1` (stereo not drawn), the MIC with Bacillus subtilis, in the test with Escherichia coli, with Pseudomonas fluorescens and in the test with Staphylococcus aureus was 50 µg/mL (≈ 97.4 µM) throughout. In the test with Pseudomonas aeruginosa, the result was Active.

For `COC1CC(c2ccccc2)=NN1/C(C)=N\OC(=O)c1ccccc1[N+](=O)[O-]` (stereo not drawn), the MIC turned out to be 6.25 µg/mL (≈ 16.3 µM) in the test with Bacillus subtilis, 6.25 µg/mL (≈ 16.3 µM) in the test on Escherichia coli, 12.5 µg/mL (≈ 32.7 µM) against Pseudomonas fluorescens and 12.5 µg/mL (≈ 32.7 µM) against Staphylococcus aureus.

As to `C/C(=N/OC(=O)c1ccccc1[N+](=O)[O-])N1N=C(c2ccc(Cl)cc2Cl)CC1c1ccccc1F` (stereo not drawn), the MIC turned out to be 25 µg/mL (≈ 48.5 µM) with Bacillus subtilis, 50 µg/mL (≈ 97 µM) in the test on Escherichia coli, 50 µg/mL (≈ 97 µM) against Pseudomonas fluorescens and 50 µg/mL (≈ 97 µM) with Staphylococcus aureus. Moreover, in the test on Pseudomonas aeruginosa, the result was Active.

As for `CCC(=O)O/N=C(/C)N1N=C(C)CC1c1ccc(OCc2ccc(F)cc2)cc1` (stereo not drawn), the MIC against Bacillus subtilis, in the test on Escherichia coli, against Pseudomonas fluorescens and against Staphylococcus aureus was 50 µg/mL (≈ 126 µM) in each case. In addition, the outcome in the test with Pseudomonas aeruginosa was Active.

Consider `C/C(=N/OC(=O)c1ccccc1[N+](=O)[O-])N1N=C(c2ccc(Cl)cc2Cl)CC1c1ccc(C(F)(F)F)cc1` (stereo not drawn), for which the MIC in the test on Bacillus subtilis, with Escherichia coli, against Pseudomonas fluorescens and with Staphylococcus aureus was 50 µg/mL (≈ 88.4 µM) each time. For the same compound, the outcome with Pseudomonas aeruginosa was Active.

For `NC[C@H]1O[C@H](O[C@H]2[C@H](O)[C@@H](O[C@H]3O[C@H](CO)[C@@H](O)[C@H](N)[C@H]3O)[C@H](N)C[C@@H]2N)[C@H](O)[C@@H](O)[C@@H]1O` [KANAMYCIN], the MIC against Bacillus subtilis worked out at 0.39 µg/mL (≈ 0.805 µM); against Escherichia coli, 1.56 µg/mL (≈ 3.22 µM); against Pseudomonas fluorescens, 3.12 µg/mL (≈ 6.45 µM); in the test with Staphylococcus aureus, 3.12 µg/mL (≈ 6.45 µM).

As for `CC1=NN(/C(C)=N\OC(=O)c2ccccc2F)C(c2ccccc2OCc2ccc(F)cc2)C1` (stereo not drawn), the MIC against Bacillus subtilis, with Escherichia coli, with Pseudomonas fluorescens and with Staphylococcus aureus was 50 µg/mL (≈ 108 µM) each time. Besides, the result in the test on Pseudomonas aeruginosa was Active.

Take `CC1=NN(/C(C)=N\OC(=O)/C=C/c2ccccc2)C(c2ccc(OCc3ccc(F)cc3)cc2)C1` (stereo not drawn): the MIC in the test with Bacillus subtilis, with Escherichia coli, in the test with Pseudomonas fluorescens and in the test with Staphylococcus aureus was 12.5 µg/mL (≈ 26.5 µM) in each case. Further, in the test with Pseudomonas aeruginosa, the outcome was Active.

With `C/C(=N/OC(=O)c1ccc(Cl)cc1)N1N=C(c2ccc(Cl)cc2Cl)CC1c1ccc(C(F)(F)F)cc1` (stereo not drawn), the MIC against Bacillus subtilis turned out to be 12.5 µg/mL (≈ 22.5 µM); in the test with Escherichia coli, 50 µg/mL (≈ 90.1 µM); against Pseudomonas fluorescens it was 50 µg/mL (≈ 90.1 µM); in the test on Staphylococcus aureus, 50 µg/mL (≈ 90.1 µM). In addition, the outcome with Pseudomonas aeruginosa was Active.

In the case of `COC1CC(c2ccccc2)=NN1/C(C)=N\OC(=O)c1ccc(Cl)cc1` (stereo not drawn), the MIC against Bacillus subtilis was 3.12 µg/mL (≈ 8.4 µM); with Escherichia coli, 6.25 µg/mL (≈ 16.8 µM); against Pseudomonas fluorescens, 6.25 µg/mL (≈ 16.8 µM); in the test with Staphylococcus aureus, 25 µg/mL (≈ 67.2 µM).

`CCC(=O)O/N=C(/C)N1N=C(c2ccccc2)CC1OC` (stereo not drawn): the MIC was 12.5 µg/mL (≈ 43.2 µM) with Bacillus subtilis, 12.5 µg/mL (≈ 43.2 µM) in the test on Escherichia coli, 12.5 µg/mL (≈ 43.2 µM) with Pseudomonas fluorescens and 25 µg/mL (≈ 86.4 µM) against Staphylococcus aureus.
